Experiment: Toxicity liver stage against HepG2, at 10uM
Assay type: cell-based
Parameters: test concentration 10 uM, cell line HepG2-A16-CD81EGFP
Conditions: human, HepG2-A16-CD81EGFP cells; read-out: INHIBITION
Procedure, shortened: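 Uninfected HepG2-A16-CD81EGFP cells, 3 × 10^3 per well, 1536-well, plated on prespotted compound at 10 μM final, parasite-free screening media added to match infected plates; puromycin 10 μM positive, DMSO 0.5% negative; run in parallel with 48 h PbLuc assay at 37 °C, 5% CO2; viability by CellTiter-Glo luminescence, normalized to controls.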

## CC(C)(C)n1ncc2c(=O)n(CC(=O)NCc3ccccc3)cnc21
  cytotoxicity at 10 µM: 42%

## Fc1ccc(Sc2ccccc2CNC2=NCCN2)cc1
  cytotoxicity at 10 µM: 18.9%

## CCS(=O)(=O)N1CCc2ccc(NC(=O)Nc3cccc(C)c3)cc21
  cytotoxicity at 10 µM: 42.3%

## CCc1ccc(S(=O)(=O)NCC2CCN(c3cnccn3)CC2)s1
  cytotoxicity at 10 µM: 7.69%

## Cn1nc(N2CCCC(C(=O)Nc3nc4ccccc4s3)C2)ccc1=O (stereo unspecified)
  cytotoxicity at 10 µM: 27.6%

## CC(C)(C)NC(=O)N1CCC(Oc2ccc(C(F)(F)F)cn2)CC1
  cytotoxicity at 10 µM: 6.91%

## CC(C)Nc1nc2c(c(NC3CC3)n1)CN(C(=O)Cc1ccsc1)CC2
  cytotoxicity at 10 µM: 10.4%

## Cc1cnc(NC2CCc3c(ccc(=O)n3CC3CC3)C2)nc1 (stereo unspecified)
  cytotoxicity at 10 µM: -137%

## COCCN1C[C@H]2CCN(c3ncccn3)CC[C@H]2S1(=O)=O
  cytotoxicity at 10 µM: -2.2%

## CC(C)c1ccc(NC(=O)Cn2cc(I)cn2)cc1
  cytotoxicity at 10 µM: 2.77%

## O=C(Nc1ccc(Cl)cn1)c1nn(C2CCS(=O)(=O)C2)c2c1CCCC2 (stereo unspecified)
  cytotoxicity at 10 µM: 1.61%

## CC(C)c1ccc(OCn2ccc(C(=O)N3CCCC3)n2)cc1
  cytotoxicity at 10 µM: 12.7%

## Cc1ccc(-c2noc(C3CCN3C(=O)c3cc[nH]n3)n2)s1 (stereo unspecified)
  cytotoxicity at 10 µM: 8.47%

## CC(C)CNc1cc(-c2c[nH]nc2C2CCN(C(=O)C3CC3)C2)ccn1 (stereo unspecified)
  cytotoxicity at 10 µM: 83.8%

## Cc1cc(CN2CCc3nc(-c4ccncc4)nc(O)c3CC2)c(C)s1
  cytotoxicity at 10 µM: 3.27%

## CCn1ccc(-c2cc(NCCCOc3ccccc3C)nc(C)n2)n1
  cytotoxicity at 10 µM: -5.28%

## CCc1c(C)nc2cc(C3CCN(CCc4ccccc4)C3)nn2c1O (stereo unspecified)
  cytotoxicity at 10 µM: -20.1%

## CN(C)S(=O)(=O)N1CCCC(c2cccc(Cc3ccc(Cl)cc3)n2)C1 (stereo unspecified)
  cytotoxicity at 10 µM: 56%

## O=C1NCCCCC1SCc1coc(-c2ccc(F)cc2)n1 (stereo unspecified)
  cytotoxicity at 10 µM: 47.5%

## Cc1cnn(C2CN(C(C)c3nc(-c4ccccc4)no3)C2)c1 (stereo unspecified)
  cytotoxicity at 10 µM: -2.21%

## Cc1ccc(OCCCC(=O)Nc2nonc2C)cc1C
  cytotoxicity at 10 µM: 7.03%

## CC(Cc1ccco1)NC(=O)NCc1ncnn1C (stereo unspecified)
  cytotoxicity at 10 µM: 2.02%

## CC1CCN(C(=O)CSCCN2CCOCC2)CC1
  cytotoxicity at 10 µM: 1.89%

## Clc1cccc(C(NCc2ncc[nH]2)c2ccccn2)c1 (stereo unspecified)
  cytotoxicity at 10 µM: 0.863%

## CC(C)(C)n1ncc(NCC(O)c2ccccc2C(F)(F)F)c(Cl)c1=O (stereo unspecified)
  cytotoxicity at 10 µM: 53.6%

## COCC(O)CN(C)c1cc(C(F)(F)F)nc(-c2cccnc2)n1 (stereo unspecified)
  cytotoxicity at 10 µM: 7.02%

## CCN1CC(CN(C)c2cc(C)nc(N)n2)Oc2ccccc21 (stereo unspecified)
  cytotoxicity at 10 µM: 38.8%

## N#Cc1c(Cl)nsc1NCc1cccnc1OC1CCCC1
  cytotoxicity at 10 µM: 27.1%

## CCn1nc(C)cc1C(=O)OCCNc1ncnc2ccccc12
  cytotoxicity at 10 µM: 61.8%

## CC(C)C(C)(C#N)NC(=O)CN1CCCN(Cc2ccccc2F)CC1 (stereo unspecified)
  cytotoxicity at 10 µM: -5.84%

## COC(=O)C(C)(C)NC(=O)C1CC(=O)N(C2CC2)C1 (stereo unspecified)
  cytotoxicity at 10 µM: -139%

## CC(C)c1ccc(C(CN)N2CCc3sccc3C2)cc1 (stereo unspecified)
  cytotoxicity at 10 µM: 1.66%

## COc1ccc(C(=O)NCCCOC(C)c2ccccc2)c(OC)c1 (stereo unspecified)
  cytotoxicity at 10 µM: -17.3%

## Cc1cnn(-c2cccc(N3CCN(c4cc(C)nc(C)n4)CC3)n2)c1
  cytotoxicity at 10 µM: 7.82%

## O=C1N(Cc2ccc(F)c(F)c2)CCCC12CCN(C1CCCCC1)C2 (stereo unspecified)
  cytotoxicity at 10 µM: -0.268%

## Cc1nc(C)c(CCN2CCC(Oc3ccccc3F)CC2)s1
  cytotoxicity at 10 µM: 42.9%

## CCCc1nc(C(=O)NCCN2CCC(c3ccccc3C)C2)cs1 (stereo unspecified)
  cytotoxicity at 10 µM: -37.9%

## COc1cccc(OCC2CCCN(C(=O)CCn3ccnc3)C2)c1 (stereo unspecified)
  cytotoxicity at 10 µM: -19.8%

## N#Cc1cccnc1N1CCCC(CO)(Cc2ccc(F)cc2)C1 (stereo unspecified)
  cytotoxicity at 10 µM: 3.3%

## CC(C)[C@H](C)NC1CCN(c2ccc(-c3cscn3)cc2)CC1
  cytotoxicity at 10 µM: -50.8%

## Cc1ccccc1-c1noc(-c2ccc(N(C)C3CCOCC3)nc2)n1
  cytotoxicity at 10 µM: 2.65%

## CC(=O)N1CCN(Cc2cccc3c2sc2ccccc23)CC(O)C1 (stereo unspecified)
  cytotoxicity at 10 µM: -12.9%

## Cc1nn2cc(CCNC(=O)c3cc(C(C)C)nn3C)nc2s1
  cytotoxicity at 10 µM: 34.9%

## Cc1nc(N2CCC3(CCCN(CC4CC4)C3=O)C2)c2sccc2n1 (stereo unspecified)
  cytotoxicity at 10 µM: 42%

## CCCOc1ccccc1CCCNc1ncnc2oc(C)nc12
  cytotoxicity at 10 µM: 22.4%

## COCC1(Nc2nc(C)nc3c2cnn3C)CCCC1
  cytotoxicity at 10 µM: 37.4%

## Cc1cc(C2CCC2)nc(N2CCN(Cc3nccn3C)CC2)n1
  cytotoxicity at 10 µM: -6.86%

## CC(C)Cc1nc(CN2CCc3onc(-c4cccc(F)c4)c3C2)no1
  cytotoxicity at 10 µM: 2.3%

## CC(C)Oc1ccc(CN2CCCC(N3CCOCC3)C2)cc1CO (stereo unspecified)
  cytotoxicity at 10 µM: 1.48%

## CSC(C)Cc1c(-c2ccccc2)ncn1CCCNc1cccnc1 (stereo unspecified)
  cytotoxicity at 10 µM: 15.1%

## Cc1nc(NCCc2noc(C3CCCO3)n2)c2sccc2n1 (stereo unspecified)
  cytotoxicity at 10 µM: 53.6%

## CNc1nc(C)cc(NC2CCCN(C3Cc4ccccc4C3)C2)n1 (stereo unspecified)
  cytotoxicity at 10 µM: 12.5%

## Clc1cccc(C2CCN(c3ncnc4c3CCNC4)C2)c1 (stereo unspecified)
  cytotoxicity at 10 µM: 50%

## CCc1cc(N(C)Cc2cc[nH]n2)n2nc(C)c(C)c2n1
  cytotoxicity at 10 µM: 24%

## Cc1nc(CCN2CCC(Oc3ccccc3F)CC2)c(C)s1
  cytotoxicity at 10 µM: 7.08%

## CCCN1CCC(NC(=O)c2csc(C)c2-c2ccccc2)CC1
  cytotoxicity at 10 µM: -133%

## Cc1ccc2c(c1)c(CNC(=O)C1CC(=O)N(CCN(C)C)C1)nn2C (stereo unspecified)
  cytotoxicity at 10 µM: 1.66%

## CN(C)c1nc2c(c(N3CCC4(CC3)CNC(=O)C4)n1)CCCC2
  cytotoxicity at 10 µM: 0.995%

## CCCn1cc(-c2ccnc(NC3CCc4ccccc43)n2)c(C)n1 (stereo unspecified)
  cytotoxicity at 10 µM: 10.1%

## Cc1csc2ncnc(N3CCC(Cn4cc(C(C)(C)N)nn4)CC3)c12
  cytotoxicity at 10 µM: 25.5%

## Nc1nc(CCC(=O)N2CCOC(CC3CCCCC3)C2)cs1 (stereo unspecified)
  cytotoxicity at 10 µM: -9.18%

## CN(C)S(=O)(=O)N1CCCC(c2cccc(Cc3ccccc3)n2)C1 (stereo unspecified)
  cytotoxicity at 10 µM: 20.5%

## COc1ccc(C2=CCN(C(=O)CN(CC(N)=O)C(C)C)CC2)cc1
  cytotoxicity at 10 µM: 23.3%

## CCc1nc(CN2CCCN(c3nn4cc(C)nc4s3)CC2)no1
  cytotoxicity at 10 µM: -14.7%

## CC(NC(=O)NCc1cc(Br)cs1)c1ccccn1 (stereo unspecified)
  cytotoxicity at 10 µM: -17.6%

## COc1cccc(CN2CCN(c3ccc4nncn4n3)C(C)C2)c1 (stereo unspecified)
  cytotoxicity at 10 µM: 38.3%

## Cc1noc(NC(=O)c2ccc(Br)s2)n1
  cytotoxicity at 10 µM: -1.35%

## Cc1cc(CN2CCN(C(c3ccccc3)c3ccccc3)CC2)no1
  cytotoxicity at 10 µM: -6.56%

## Cc1cccc(Nc2cc(C3CCCN(CC(N)=O)C3)ccn2)n1 (stereo unspecified)
  cytotoxicity at 10 µM: 12.3%

## Fc1cccc(O[C@@H]2C[C@H]3CN(Cc4ccccn4)CCN3C2)c1
  cytotoxicity at 10 µM: -154%

## c1cnc(N2CCC3(CCCN(Cc4ccncc4)C3)CC2)nc1
  cytotoxicity at 10 µM: -91.6%

## CC(C)NC1CCc2[nH]c(=O)ccc2C1 (stereo unspecified)
  cytotoxicity at 10 µM: 3.64%

## Cc1csc(CN2CC[C@H]3O[C@H](C(=O)Nc4cccnc4)CC[C@H]32)n1
  cytotoxicity at 10 µM: -47.1%

## O=C(c1ccsc1)N1C[C@@H]2OCCN(CCN3CCCC3)[C@@H]2C1
  cytotoxicity at 10 µM: -73.7%

## Cc1ccc(O[C@@H]2C[C@H]3CN(C(=O)Cc4ccccn4)CCN3C2)cc1
  cytotoxicity at 10 µM: -59%

## CCCN1CCC(c2nc3ccc(-c4cccc(OC)c4)cn3n2)CC1
  cytotoxicity at 10 µM: -113%

## CCc1ccc(CN2C[C@@H]3OCCN(c4ccnc(N(C)C)n4)[C@@H]3C2)o1
  cytotoxicity at 10 µM: 61.8%

## COCCO[C@H]1CCN(c2cc(OC)ncn2)[C@H]1Cc1cccnc1
  cytotoxicity at 10 µM: -140%

## CN1CCC(c2nnc3ccc(C(=O)N4CCCCC4)cn23)C1 (stereo unspecified)
  cytotoxicity at 10 µM: -167%

## Cc1cccc(COc2ccc(C(C)N)cc2)c1 (stereo unspecified)
  cytotoxicity at 10 µM: -1.79%

## CN(C)C(=O)N1CC2(CCNCC2)c2cc(Cl)ccc21
  cytotoxicity at 10 µM: -69.8%
